Converted amounts (≈) assume the structure as drawn. Bridge positions count the residues as written; N and C are the ends. Square brackets hold non-standard residues; d marks the D form. Peptide text beside a SMILES is read from it. * marks the point of attachment. Tetradecanoyl(3R-OH) = CCCCCCCCCCC[C@@H](O)CC(=O)*; Asp(3S-OH) = N[C@H](C(=O)O)[C@H](O)C(=O)O; Thr(4-Cl) = N[C@H](C(=O)O)[C@H](O)CCl; aThr = C[C@H](O)[C@H](N)C(=O)O; dDab = NCC[C@@H](N)C(=O)O; Dab = NCC[C@H](N)C(=O)O; Dhb = C/C=C(\N)C(=O)O
Tests used:
Aspergillus fumigatus = assay: In vitro potency against Aspergillus fumigatus; assay type: functional
Outline: (§1)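 Broth microdilution in Sabouraud broth. Compounds were dissolved in DMSO and diluted to 20 μg/mL final in the first well, then serially 2-fold. Yeasts were grown on Sabouraud dextrose agar at 35 °C for 24 h, suspended in saline and adjusted to 2×10^5/mL in broth. A. fumigatus spores were taken from potato dextrose agar mycelia into 0.1% Tween 80/saline. MIC was the lowest concentration giving 90–100% visible growth inhibition versus controls.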

Candida albicans = assay: In vitro potency against Candida albicans; assay type: functional; outline: as §1
Cryptococcus neoformans = assay: In vitro potency against Cryptococcus neoformans; assay type: functional; outline: as §1
Mus musculus [1] = organism: Mus musculus; assay: Drug concentration required to achieve 50% survival of fungal infection compared with untreated animals in experiment 2.; assay type: functional
Outline: (§2)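 Outbred male ICR mice (18–20 g), X-irradiated 400 r 24 h before infection. C. albicans A26 blastospores, 2×10^6 per mouse, given iv by lateral tail vein. Dosed 0.2 mL at 20, 10 and 5 mg/kg at 0, 4, 24 and 48 h post-infection, in 4.0% hydroxypropyl cyclodextrin/sodium acetate pH 7.0/1.75% dextrose. Survival followed 7 days; ED50 by Reed and Muench.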

Mus musculus [2] = organism: Mus musculus; assay: Drug concentration required to achieve 50% survival of fungal infection compared with untreated animals in experiment 1.; assay type: functional; outline: as §2
Mus musculus [3] = organism: Mus musculus; assay: Evaluated for tail vein toxicity assay in male ICR mice; Positive; assay type: functional, organism-based
Mus musculus [4] = organism: Mus musculus; assay: Evaluated for tail vein toxicity assay in male ICR mice; Partial positive; assay type: functional, organism-based
Mus musculus [5] = organism: Mus musculus; assay: Evaluated for tail vein toxicity assay in male ICR mice; Negative; assay type: functional, organism-based

What does the source list for `C/C=C1\NC(=O)[C@H]([C@H](C)O)NC(=O)[C@H](CCN)NC(=O)[C@H](CCCCN)NC(=O)[C@H](CC(=O)O)NC(=O)[C@@H](CCN)NC(=O)[C@@H](NC(=O)C[C@H](O)CCCCCCCCCCCCC)COC(=O)[C@H]([C@H](O)CCl)NC(=O)[C@H]([C@H](O)C(=O)O)NC1=O`?
MIC (Aspergillus fumigatus): 10 µg/mL (≈ 8.09 µM); MIC (Candida albicans): 0.312 µg/mL (≈ 0.252 µM); MIC (Cryptococcus neoformans): < 0.02 µg/mL; ED50 (Mus musculus [1]): 12.4 mg/kg; ED50 (Mus musculus [2]): 7.8 mg/kg; Activity (Mus musculus [3]): Positive

What does the source list for `C/C=C1\NC(=O)[C@H]([C@H](C)O)NC(=O)[C@H](CCN)NC(=O)[C@H](CCCCNC(=O)OCc2oc(=O)oc2C)NC(=O)[C@H](CC(=O)O)NC(=O)[C@@H](CCNC(=O)OCc2oc(=O)oc2C)NC(=O)[C@@H](NC(=O)C[C@H](O)CCCCCCCCCCC)COC(=O)[C@H]([C@H](O)CCl)NC(=O)[C@H]([C@H](O)C(=O)O)NC1=O`?
MIC (Aspergillus fumigatus): > 20 µg/mL; MIC (Candida albicans): 5 µg/mL (≈ 3.29 µM); MIC (Cryptococcus neoformans): 0.3 µg/mL (≈ 0.197 µM); ED50 (Mus musculus [2]): 7.07 mg/kg; Activity (Mus musculus [4]): Partial positive

What does the source list for `C/C=C1\NC(=O)[C@H]([C@H](C)O)NC(=O)[C@H](CCN)NC(=O)[C@H](CCCCNC(=O)OCc2oc(=O)oc2C)NC(=O)[C@H](CC(=O)O)NC(=O)[C@@H](CCNC(=O)OCc2oc(=O)oc2C)NC(=O)[C@@H](NC(=O)C[C@H](O)CCCCCCCCCCCCC)COC(=O)[C@H]([C@H](O)CCl)NC(=O)[C@H]([C@H](O)C(=O)O)NC1=O`?
ED50 (Mus musculus [2]): > 20 mg/kg; Activity (Mus musculus [4]): Partial positive

With `C/C=C1\NC(=O)[C@H]([C@H](C)O)NC(=O)[C@H](CCNC(=O)OCc2oc(=O)oc2C)NC(=O)[C@H](CCCCN)NC(=O)[C@H](CC(=O)O)NC(=O)[C@@H](CCN)NC(=O)[C@@H](NC(=O)C[C@H](O)CCCCCCCCCCCCC)COC(=O)[C@H]([C@H](O)CCl)NC(=O)[C@H]([C@H](O)C(=O)O)NC1=O` as the compound, how does the ED50 (Mus musculus [2]) read?
Its ED50 is 9 mg/kg.

And the Activity (Mus musculus [4])?
Its Activity is “Partial positive”.

Which results are given for `C/C=C1\NC(=O)[C@H]([C@H](C)O)NC(=O)[C@H](CCN)NC(=O)[C@H](CCCCN)NC(=O)[C@H](CC(=O)O)NC(=O)[C@@H](CCN)NC(=O)[C@@H](NC(=O)C[C@H](O)CCCCCCCCCCC)COC(=O)[C@H]([C@H](O)CCl)NC(=O)[C@H]([C@H](O)C(=O)O)NC1=O` [PSEUDOMYCIN B] ({Tetradecanoyl(3R-OH)}-S[dDab]DK[Dab][aThr][Dhb][Asp(3S-OH)][Thr(4-Cl)]; ester 1-C)?
MIC (Aspergillus fumigatus): > 20 µg/mL; MIC (Candida albicans): 0.625 µg/mL (≈ 0.517 µM); MIC (Cryptococcus neoformans): 0.078 µg/mL (≈ 0.0646 µM); ED50 (Mus musculus [1]): 3.8 mg/kg; Activity (Mus musculus [3]): Positive

How did the MIC (Aspergillus fumigatus) turn out when `C/C=C1\NC(=O)[C@H]([C@H](C)O)NC(=O)[C@H](CCNC(=O)OCc2oc(=O)oc2C)NC(=O)[C@H](CCCCNC(=O)OCc2oc(=O)oc2C)NC(=O)[C@H](CC(=O)O)NC(=O)[C@@H](CCNC(=O)OCc2oc(=O)oc2C)NC(=O)[C@@H](NC(=O)C[C@H](O)CCCCCCCCCCC)COC(=O)[C@H]([C@H](O)CCl)NC(=O)[C@H]([C@H](O)C(=O)O)NC1=O` was run?
Its MIC is > 20 µg/mL.

What about the MIC (Candida albicans) of the same compound?
The MIC was > 20 µg/mL.

What about the MIC (Cryptococcus neoformans) of the same compound?
The MIC was 10 µg/mL (≈ 5.97 µM).

What about the ED50 (Mus musculus [1]) of the same compound?
The ED50 was 7.8 mg/kg.

What about the ED50 (Mus musculus [2]) of the same compound?
The ED50 was 6.85 mg/kg.

What about the Activity (Mus musculus [5]) of the same compound?
The Activity was “Negative”.

Which MIC (Aspergillus fumigatus) does the source give for `C/C=C1\NC(=O)[C@H]([C@H](C)O)NC(=O)[C@H](CCNC(=O)OCc2oc(=O)oc2C)NC(=O)[C@H](CCCCNC(=O)OCc2oc(=O)oc2C)NC(=O)[C@H](CC(=O)O)NC(=O)[C@@H](CCNC(=O)OCc2oc(=O)oc2C)NC(=O)[C@@H](NC(=O)C[C@H](O)CCCCCCCCCCCCC)COC(=O)[C@H]([C@H](O)CCl)NC(=O)[C@H]([C@H](O)C(=O)O)NC1=O` here?
Its MIC is > 20 µg/mL.

What about the MIC (Candida albicans) of the same compound?
Its MIC is > 20 µg/mL.

And the MIC (Cryptococcus neoformans)?
Its MIC is 5 µg/mL (≈ 2.93 µM).

What about the ED50 (Mus musculus [1]) of the same compound?
The ED50 was 10.8 mg/kg.

And the ED50 (Mus musculus [2])?
Its ED50 is 12.4 mg/kg.

And the Activity (Mus musculus [5])?
The Activity was “Negative”.

`C/C=C1\NC(=O)[C@H]([C@H](C)O)NC(=O)[C@H](CCNC(=O)OCc2oc(=O)oc2C)NC(=O)[C@H](CCCCN)NC(=O)[C@H](CC(=O)O)NC(=O)[C@@H](CCN)NC(=O)[C@@H](NC(=O)C[C@H](O)CCCCCCCCCCC)COC(=O)[C@H]([C@H](O)CCl)NC(=O)[C@H]([C@H](O)C(=O)O)NC1=O` was tested. Which MIC (Aspergillus fumigatus) did it give?
Its MIC is > 20 µg/mL.

What about the MIC (Candida albicans) of the same compound?
Its MIC is 5 µg/mL (≈ 3.67 µM).

What about the MIC (Cryptococcus neoformans) of the same compound?
The MIC was 1.3 µg/mL (≈ 0.953 µM).

And the ED50 (Mus musculus [2])?
Its ED50 is 5.95 mg/kg.

And the Activity (Mus musculus [5])?
The Activity was “Negative”.
